# Reference: ChEMBL document CHEMBL4765454, “Betulinic acid derived amides are highly cytotoxic, apoptotic and selective” (Eur J Med Chem, 2020)
# The source made the active and inactive calls. No cut-off for these calls is given here.
# Legend:
# A-375 [1] = assay: Cytotoxicity against human A-375 cells assessed as reduction in cell viability incubated for 72 hrs by SRB assay; type: functional, cell-based; conditions: Homo sapiens, A-375, 72 h; read-out: EC50
# A-375 [2] = assay: Induction of apoptosis in human A375 cells assessed as early apoptotic cells at 3 uM measured after 24 hrs by Annexin V-FITC/propidium iodide staining based flow cytometry (reference value: 2.194%); type: functional
# HT-29 = assay: Cytotoxicity against human HT-29 cells assessed as reduction in cell viability incubated for 72 hrs by SRB assay; type: functional, cell-based; conditions: Homo sapiens, HT-29, 72 h; read-out: EC50
# A-375 [3] = assay: Induction of apoptosis in human A375 cells assessed as late apoptotic cells at 3 uM measured after 48 hrs by Annexin V-FITC/propidium iodide staining based flow cytometry (reference value: 5.108%); type: functional
# A-375 [4] = assay: Induction of apoptosis in human A375 cells assessed as necrotic cells at 3 uM measured after 48 hrs by Annexin V-FITC/propidium iodide staining based flow cytometry (reference value: 0.547%); type: functional
# A-375 [5] = assay: Induction of apoptosis in human A375 cells assessed as strangulation at 3 uM measured after 48 hrs by microscopic analysis; type: functional, cell-based
# Outline: (§1)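 A375 cells treated at 3.0, 4.8 or 6.2 µM and inspected by light microscopy after 24 h or 48 h. Cell number and morphology were scored for apoptotic features: shrinkage, strangulation and blebbing.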
# A-375 [6] = assay: Cell cycle arrest in human A375 cells assessed as accumulation at G2/M phase measured after 48 hrs by propidium iodide staining based flow cytometry (reference value: 10.83%); type: functional
# NIH3T3 = assay: Cytotoxicity against mouse NIH3T3 cells assessed as reduction in cell viability incubated for 72 hrs by SRB assay; type: cell-based; conditions: Mus musculus, NIH3T3, 72 h; read-out: EC50
# A-375 [7] = assay: Cell cycle arrest in human A375 cells assessed as accumulation at S phase measured after 24 hrs by propidium iodide staining based flow cytometry (reference value: 47.46%); type: functional
# A-375 [8] = assay: Cell cycle arrest in human A375 cells assessed as accumulation at G2/M phase measured after 24 hrs by propidium iodide staining based flow cytometry (reference value: 7.48%); type: functional
# A-375 [9] = assay: Induction of apoptosis in human A375 cells assessed as viable cells at 3 uM measured after 24 hrs by Annexin V-FITC/propidium iodide staining based flow cytometry (reference value: 90.123%); type: functional; conditions: read-out: Activity
# A-375 [10] = assay: Induction of apoptosis in human A375 cells assessed as cell shrinkage at 3 uM measured after 48 hrs by microscopic analysis; type: functional, cell-based; outline: as §1
# [11] = Selectivity ratio of EC50 for mouse NIH3T3 cells to EC50 for human HT-29 cells; type: toxicity; conditions: NIH3T3 cells versus HT-29 cells, read-out: Ratio EC50
# A-375 [12] = assay: Induction of apoptosis in human A375 cells assessed as blebbing at 3 uM measured after 48 hrs by microscopic analysis; type: functional, cell-based; outline: as §1
# A-375 [13] = assay: Induction of apoptosis in human A375 cells assessed as necrotic cells at 3 uM measured after 24 hrs by Annexin V-FITC/propidium iodide staining based flow cytometry (reference value: 0.331%); type: functional
# A-375 [14] = assay: Cell cycle arrest in human A375 cells assessed as accumulation at subG1 phase measured after 48 hrs by propidium iodide staining based flow cytometry (reference value: 0.57%); type: functional
# A2780 = assay: Cytotoxicity against human A2780 cells assessed as reduction in cell viability incubated for 72 hrs by SRB assay; type: functional, cell-based; conditions: Homo sapiens, A2780, 72 h; read-out: EC50
# [15] = Selectivity ratio of EC50 for mouse NIH3T3 cells to EC50 for human FaDu cells
# A-375 [16] = assay: Induction of apoptosis in human A375 cells assessed as viable cells at 3 uM measured after 48 hrs by Annexin V-FITC/propidium iodide staining based flow cytometry (reference value: 92.723%); type: functional; conditions: read-out: Activity
# A-375 [17] = assay: Induction of apoptosis in human A375 cells assessed as early apoptotic cells at 3 uM measured after 48 hrs by Annexin V-FITC/propidium iodide staining based flow cytometry (reference value: 1.622%); type: functional
# A-375 [18] = assay: Cell cycle arrest in human A375 cells assessed as accumulation at G1 phase measured after 48 hrs by propidium iodide staining based flow cytometry (reference value: 57.3%); type: functional
# A-375 [19] = assay: Cell cycle arrest in human A375 cells assessed as accumulation at S phase measured after 48 hrs by propidium iodide staining based flow cytometry (reference value: 31.3%); type: functional
# MCF7 = assay: Cytotoxicity against human MCF7 cells assessed as reduction in cell viability incubated for 72 hrs by SRB assay; type: functional, cell-based; conditions: Homo sapiens, MCF7, 72 h; read-out: EC50
# A-375 [20] = assay: Induction of apoptosis in human A375 cells at 3 uM measured after 24 hrs by microscopic analysis; type: functional, cell-based; outline: as §1
# A-375 [21] = assay: Induction of apoptosis in human A375 cells assessed as late apoptotic cells at 3 uM measured after 24 hrs by Annexin V-FITC/propidium iodide staining based flow cytometry (reference value: 7.352%); type: functional
# A-375 [22] = assay: Cell cycle arrest in human A375 cells assessed as accumulation at subG1 phase measured after 24 hrs by propidium iodide staining based flow cytometry (reference value: 0.46%); type: functional
# [23] = Selectivity ratio of EC50 for mouse NIH3T3 cells to EC50 for human A2780 cells; type: toxicity; conditions: NIH3T3 cells versus A2780 cells, read-out: Ratio EC50
# FaDu = assay: Cytotoxicity against human FaDu cells assessed as reduction in cell viability incubated for 72 hrs by SRB assay; type: functional, cell-based; conditions: Homo sapiens, FaDu, 72 h; read-out: EC50
# A-375 [24] = assay: Cell cycle arrest in human A375 cells assessed as accumulation at G1 phase measured after 24 hrs by propidium iodide staining based flow cytometry (reference value: 44.59%); type: functional
# [25] = Selectivity ratio of EC50 for mouse NIH3T3 cells to EC50 for human MCF7 cells; type: toxicity; conditions: NIH3T3 cells versus MCF7 cells, read-out: Ratio EC50
smiles,measurement,setting,value
C=C(C)[C@@H]1CC[C@]2(C(=O)Nc3cncc4ccccc34)CC[C@]3(C)[C@H](CC[C@@H]4[C@@]5(C)CC[C@H](OC(C)=O)C(C)(C)[C@@H]5CC[C@]43C)[C@@H]12,EC50,A-375 [1],1480 nM
same,Activity,A-375 [2],8.551%
same,EC50,HT-29,> 30 µM
same,Activity,A-375 [3],21.382%
same,Activity,A-375 [4],1.115%
same,Activity,A-375 [5],Active
same,Activity,A-375 [6],0%
same,EC50,NIH3T3,> 135 µM
same,Activity,A-375 [7],36.56%
same,Activity,A-375 [8],0%
same,viability at 3 µM,A-375 [9],83.5%
same,Activity,A-375 [10],Active
same,selectivity ratio,[11],4.5
same,Activity,A-375 [12],Active
same,Activity,A-375 [13],0.351%
same,Activity,A-375 [14],23.32%
same,EC50,A2780,2160 nM
same,Ratio EC50,[15],59.7
same,viability at 3 µM,A-375 [16],33.2%
same,Activity,A-375 [17],44.309%
same,Activity,A-375 [18],41.85%
same,Activity,A-375 [19],34.84%
same,EC50,MCF7,4.65 µM
same,Activity,A-375 [20],Active
same,Activity,A-375 [21],9.649%
same,Activity,A-375 [22],2.38%
same,selectivity ratio,[23],62.5
same,EC50,FaDu,2260 nM
same,Activity,A-375 [24],61.06%
same,selectivity ratio,[25],29
